{
  "source": "ChEMBL document CHEMBL1141111",
  "about": "“Synthesis and biological evaluation of spin-labeled alkylphospholipid analogs” (J Med Chem, 2005)",
  "key": {"[1]": {"organism": "Homo sapiens", "test": "(§1) Hemolytic effect (100 uM) on human erythrocytes", "type": "functional", "how_it_was_run": "(§2)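 Blood from a healthy donor was collected in EDTA, the plasma removed, and the cells washed in PBS. Each 1 mL sample held 8.59 × 10^7 erythrocytes in PBS (pH 7.5) with 100 µL of 5.5 mM glucose, plus free lipid (30 nmol) or liposomes (30 or 100 nmol). Samples were shaken 30 min at room temperature and spun at 840g. The supernatant was read with Drabkin's reagent at 540 nm. Results are % of Triton X-100 total lysis, in triplicate.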"}, "[2]": {"organism": "Homo sapiens", "test": "(§3) Hemolytic effect (30 uM) on human erythrocytes upon incubation with lipid for 30 min in pH 7.5", "type": "functional", "how_it_was_run": "as §2"}, "[3]": {"organism": "Homo sapiens", "test": "Hemolytic effect (30 uM) on human erythrocytes upon incubation with liposomes for 30 min in pH 7.5", "type": "functional", "how_it_was_run": "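Washed erythrocytes from a healthy donor's EDTA blood, stored at 4 °C and used within 48 h. About 8.59 × 10^7 cells in 1 mL PBS (pH 7.5) with 5.5 mM glucose solution. Extruded LUVET (SL-APL/cholesterol/dicetyl phosphate 10:10:2), 30 nmol lipid, shaken 30 min at room temperature. Supernatant read with Drabkin's reagent at 540 nm, as % of Triton X-100 lysis, in triplicate.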"}, "[4]": {"test_system": "MCF7", "test": "Inhibitory concentration against MCF-7 cells gwoth", "type": "functional, cell-based, Homo sapiens", "how_it_was_run": "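MCF7 cells were grown in RPMI-1640 with L-glutamine and 10% heat-inactivated FCS, then seeded at 2 × 10^4 per well the day before treatment. Free or liposomal compound (APL/Ch/DCP 10:10:2, 200 nm extruded LUVs) was serially diluted 200–6.25 µM and applied for 24 h in triplicate. MTT (0.5 mg/mL) was added for 4 h, and formazan was dissolved in DMSO and read at 540 nm. IC50 comes from growth-inhibition curves versus untreated cells, mean ± SD of ≥3 independent experiments.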"}, "[5]": {"test": "as §1", "type": "functional", "how_it_was_run": "as §2"}, "[6]": {"test": "as §3", "type": "functional", "how_it_was_run": "as §2"}},
  "note": "pIC50: −log10 of the molar value.",
  "data": [
    {"smiles": "CCCCCCCCC1(CCCCCCCCCOP(=O)([O-])OC2CC[N+](C)(C)CC2)OCC(C)(C)N1[O]", "note": "(stereo not drawn)", "values": [
      {"measurement": "Hemolysis", "setting": "[1]", "value": 5.9, "unit": "%"},
      {"measurement": "Hemolysis", "setting": "[2]", "value": 34.6, "unit": "%"},
      {"measurement": "Hemolysis", "setting": "[3]", "value": 3.7, "unit": "%"}
    ]},
    {"smiles": "CCCCC1(CCCCCCCCCCCCCOP(=O)([O-])OC2CC[N+](C)(C)CC2)OCC(C)(C)N1[O]", "note": "(stereo not drawn)", "values": [
      {"measurement": "pIC50", "setting": "[4]; mcf7", "value": 4.25},
      {"measurement": "Hemolysis", "setting": "[5]", "value": 5.3, "unit": "%"},
      {"measurement": "Hemolysis", "setting": "[6]", "value": 16.1, "unit": "%"},
      {"measurement": "Hemolysis", "setting": "[3]", "value": 3.2, "unit": "%"}
    ]},
    {"smiles": "CCCCCCCCCCCCCC1(CCCCOP(=O)([O-])OC2CC[N+](C)(C)CC2)OCC(C)(C)N1[O]", "note": "(stereo not drawn)", "values": [
      {"measurement": "Hemolysis", "setting": "[1]", "value": 17.9, "unit": "%"},
      {"measurement": "Hemolysis", "setting": "[2]", "value": 99, "unit": "%"},
      {"measurement": "Hemolysis", "setting": "[3]", "value": 6.6, "unit": "%"}
    ]},
    {"smiles": "CCCCCCC1(CCCCCCCCCCCOP(=O)([O-])OC2CC[N+](C)(C)CC2)OCC(C)(C)N1[O]", "note": "(stereo not drawn)", "values": [
      {"measurement": "Hemolysis", "setting": "[1]", "value": 5.7, "unit": "%"},
      {"measurement": "Hemolysis", "setting": "[2]", "value": 18.3, "unit": "%"},
      {"measurement": "Hemolysis", "setting": "[3]", "value": 4.1, "unit": "%"}
    ]},
    {"smiles": "CCCCCCC1(CCCCCCCCCCCOP(=O)([O-])OCC[N+](C)(C)C)OCC(C)(C)N1[O]", "note": "(stereo not drawn)", "values": [
      {"measurement": "Hemolysis", "setting": "[1]", "value": 20.3, "unit": "%"},
      {"measurement": "Hemolysis", "setting": "[2]", "value": 98.3, "unit": "%"},
      {"measurement": "Hemolysis", "setting": "[3]", "value": 4.9, "unit": "%"}
    ]},
    {"smiles": "CCCCCCCCCCCC1(CCCCCCOP(=O)([O-])OC2CC[N+](C)(C)CC2)OCC(C)(C)N1[O]", "note": "(stereo not drawn)", "values": [
      {"measurement": "Hemolysis", "setting": "[1]", "value": 6.7, "unit": "%"},
      {"measurement": "Hemolysis", "setting": "[2]", "value": 95.2, "unit": "%"},
      {"measurement": "Hemolysis", "setting": "[3]", "value": 4.4, "unit": "%"}
    ]},
    {"smiles": "CCCCCCCCCCCCCCCCCCOP(=O)([O-])OC1CC[N+](C)(C)CC1", "note": "[PERIFOSINE]", "values": [
      {"measurement": "pIC50", "setting": "[4]; Homo sapiens, MCF7", "value": 4.12},
      {"measurement": "Hemolysis", "setting": "[5]", "value": 93.5, "unit": "%"},
      {"measurement": "Hemolysis", "setting": "[6]", "value": 98.1, "unit": "%"},
      {"measurement": "Hemolysis", "setting": "[3]", "value": 3.2, "unit": "%"}
    ]}
  ]
}
